Test results from ChEMBL document CHEMBL1641563, “Synthesis and antihyperglycemic activity of phenolic C-glycosides” (2011).

What was measured:
Type in all cases: functional
Rattus norvegicus [1] = assay: Antihyperglycemic activity against streptozotocin-induced Sprague-Dawley albino rat diabetic model assessed as area under the 0 to 5 hrs blood glucose response curve (0-5 hrs AUC) at 25 mg/kg, po after 48 hrs by glucometer
Summary of the method: (§1)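 Male Sprague–Dawley rats, fasted overnight, received STZ 60 mg/kg ip in 0.1 M citrate pH 4.5. Rats with glucose 140–270 mg/dl at 48 h were used, n = 5 per group. Compound was given at 25 mg/kg orally in 1.0% gum acacia, with vehicle controls, and a sucrose load of 2.5 g/kg followed 30 min later. Glucose was read by glucometer at 1–6 h and 24 h. Percent activity came from AUC versus control, with Dunnett's test.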

Rattus norvegicus [2] = assay: Antihyperglycemic activity against streptozotocin-induced Sprague-Dawley albino rat diabetic model assessed as area under the 0 to 24 hrs blood glucose response curve (0-24 hrs AUC) at 25 mg/kg, po after 48 hrs by glucometer; summary of the method: as §1
L6 = assay: Antihyperglycemic activity against rat L6 cells assessed as increase in glucose uptake by liquid scintillation counting; set-up: concentration or dose not given beside the values
Summary of the method: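 L6 myoblasts were grown in DMEM with 10% FBS, then differentiated into myotubes for 7–8 days in 2% FBS. Myotubes were treated with compound at 10 or 50 µM for 18 h and washed in Krebs–Ringer HEPES. Uptake of 2-deoxy-[3H]-D-glucose (3 µCi, plus 20 µM unlabelled) was measured over 15 min. Non-specific uptake was taken with 10 µM cytochalasin B. Counts (cpm/well) were compared with controls.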

Rattus norvegicus [3] = assay: Antihyperglycemic activity against streptozotocin-induced Sprague-Dawley albino rat diabetic model assessed as reduction in blood glucose at 25 mg/kg, po after 24 hrs; set-up: scale not given: the % may be the effect or the level left; summary of the method: as §1

SMILES | Activity (Rattus norvegicus [1]) | Activity (Rattus norvegicus [2]) | Activity (L6) | Activity (Rattus norvegicus [3])
OC[C@H]1O[C@@H](c2c(O)ccc3cc(Cc4ccc(O)cc4)oc23)[C@H](O)[C@@H](O)[C@@H]1O | 9.78% | 11.2% | – | –
O=c1c(O)c(-c2ccc(O)cc2)oc2cc(O)c([C@@H]3O[C@H](CO)[C@@H](O)[C@H](O)[C@H]3O)c(O)c12 | 16.7% | 23.5% | 12.2% | –
O=C1c2ccc(O)c([C@@H]3O[C@H](CO)[C@@H](O)[C@H](O)[C@H]3O)c2OC1(O)Cc1ccc(O)cc1 (stereo not given in full) | 1.99% | 7.9% | – | –
O=C1CC(c2ccc(O)cc2)Oc2cc(O)c([C@@H]3O[C@H](CO)[C@@H](O)[C@H](O)[C@H]3O)c(O)c21 (stereo not given in full) | 8.41% | 15.1% | 12.2% | –
OC[C@H]1O[C@@H](c2c(O)cccc2O)[C@H](O)[C@@H](O)[C@@H]1O | 12.7% | 22.3% | – | –
O=C1Oc2c(ccc(O)c2[C@@H]2O[C@H](CO)[C@@H](O)[C@H](O)[C@H]2O)/C1=C\c1ccc(O)cc1 | 17.2% | 29% | 16% | –
O=c1c(O)c(-c2ccc(O)c(O)c2)oc2cc(O)c([C@@H]3O[C@H](CO)[C@@H](O)[C@H](O)[C@H]3O)c(O)c12 | 15.6% | 8.56% | – | –
O=c1cc(-c2ccc(O)c(O)c2)oc2c([C@@H]3O[C@H](CO)[C@@H](O)[C@H](O)[C@H]3O)c(O)ccc12 | 14.3% | 16.1% | – | –
O=C(CCc1ccccc1)c1c(O)cc(O)c([C@@H]2O[C@H](CO)[C@@H](O)[C@H](O)[C@H]2O)c1O | 22.3% | 26.5% | 11.6% | 26.5%
O=C1c2c(cc(O)c([C@@H]3O[C@H](CO)[C@@H](O)[C@H](O)[C@H]3O)c2O)OC(c2ccc(O)c(O)c2)C1O (stereo not given in full) | 17.6% | 12.8% | 10.2% | –
CN(C)C(=N)NC(=N)N [METFORMIN] | 27.2% | 24.1% | 19.4% | –
COC(=O)c1c(O)cc(O)c([C@@H]2O[C@H](CO)[C@@H](O)[C@H](O)[C@H]2O)c1O | 7.27% | 2.9% | – | –
O=C1c2c(cc(O)c([C@@H]3O[C@H](CO)[C@@H](O)[C@H](O)[C@H]3O)c2O)OC(c2ccc(O)cc2)C1O (stereo not given in full) | 23.8% | 23.8% | – | 23.8%
CC(=O)c1c(O)cc(O)c([C@@H]2O[C@H](CO)[C@@H](O)[C@H](O)[C@H]2O)c1O | 18% | 20.9% | 15.3% | –
O=C(CC(O)c1ccc(O)c(O)c1)c1ccc(O)c([C@@H]2O[C@H](CO)[C@@H](O)[C@H](O)[C@H]2O)c1O (stereo not given in full) | 20% | 19.5% | – | –
COc1cc(OC)c([C@@H]2O[C@H](CO)[C@@H](O)[C@H](O)[C@H]2O)c(OC)c1C(=O)/C=C/c1ccc(C(C)C)cc1 | 34.9% | 33.6% | – | 33.6%
COC(=O)c1c(O)c([C@@H]2O[C@H](CO)[C@@H](O)[C@H](O)[C@H]2O)c(O)c([C@@H]2O[C@H](CO)[C@@H](O)[C@H](O)[C@H]2O)c1O | 11.5% | 7.78% | 10.8% | –
